Published values from different studies.
ache: Acetylcholinesterase (ache, Electrophorus electricus, UniProt O42275)
Chrna7: Neuronal acetylcholine receptor subunit alpha-7 (Chrna7, Rattus norvegicus, UniProt Q05941)

SMILES | target | observed | action | technique | notes | IC50
C#CCN(C)CCCCCCCCOc1cccc(CN(C)c2c3c(nc4ccc(C)cc24)CCCC3)c1 | ache | enzyme activity | inhibitor | Ellman | – | 32.2 µM
CCCCCCCCCC(=O)N[C@@H](CCCN=C(N)N)C(=O)N[C@H](C(=O)N[C@@H](CCCCN)C(=O)N[C@@H](CCCN=C(N)N)C(=O)CCl)C(C)C | Furin (FURIN, Homo sapiens, UniProt P09958) | enzyme activity | inhibitor | – | – | 0.00134 µM
CC(C)C[C@H](NC(=O)[C@H]1O[C@@H]1C(=O)O)C(=O)NCCCCN=C(N)N | Pro-cathepsin H (Homo sapiens, UniProt P09668) | enzyme activity | inhibitor | – | – | 0.025 µM
COc1ccc2c3c([nH]c2c1)CCN(C)CC3 | Chrna7 | ion current | antagonist | two-electrode voltage clamp | oocytes | 10.2 µM
CNC(=O)c1ccc(-c2cnn3ccc(C(=O)N(C)c4ccc(Cl)c(C(=O)OC)c4)cc23)cc1 | Tyrosine-protein kinase receptor UFO (AXL, Homo sapiens, UniProt P30530) | enzyme activity | inhibitor | – | – | > 30 µM
COc1ccc2[nH]c3c(c2c1)CCN(C)CC3 | Chrna7 | ion current | antagonist | two-electrode voltage clamp | oocytes | 11.4 µM
CNC(=O)c1ccc(-c2cnn3ccc(C(=O)N(C)c4ccc(Cl)c(C(=O)O)c4)cc23)cc1 | Ephrin type-A receptor 4 (EPHA4, Homo sapiens, UniProt P54764) | enzyme activity | inhibitor | – | – | > 30 µM
C#CCN(C)CCCOc1cccc(CN(C)c2c3c(nc4ccc(C)cc24)CCCC3)c1 | ache | enzyme activity | inhibitor | Ellman | – | 5.36 µM
